L major viab: Leishmania major promastigote growth inhibition; Leishmania major promastigotes, resazurin fluorescence viability; inhibition, % at 10 µM; 9% of 200,000 active; in the data active = inhibition above about 50%;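 note: promastigotes grown with compound for 44 hours at 28 °C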
T cruzi repl: blocks replication of Trypanosoma cruzi; T. cruzi beta-gal in NIH3T3, luminescence, 90 h; AID 1885; inhibition, % (no concentration beside the values); 1.4% of 300,000 active;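 active = mean inhibition across valid replicates above about 55%, limit read from the data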;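 note: signal also drops with host cell toxicity which is not excluded here; higher percent means less beta-gal luminescence so fewer parasites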
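Test system: β-gal T. cruzi (Tulahuen C4) inside NIH/3T3 cells / Quantity: 5,000 cells/well / Measured by: luminescence from GalScreen with 0.05% NP40, read after 60 min / Medium: DMEM plus 2% FBS / Measure: parasite load inhibition, % / Reagent: Tulahuen C4 trypomastigotes, 5000/well / Schedule: co-culture of at least 90 h after 3 h attachment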
CHOP inh: CHOP inhibition in unfolded protein response; CHO-K1 CHOP-promoter luciferase, tunicamycin-induced, 15-18 h; inhibition, % at 10 µM; 3.8% of 220,000 active;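 active = compounds that reduced the stress-induced luciferase reporter signal by more than about 70% of percent inhibition, limit read from the data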
Dynein transport: dynein cargo transport inhibition. 3617.4 mouse cells, GR-EGFP nuclear translocation imaging; test concentration mostly 20 µM; stimulated with dexamethasone, 1 µM; active compounds read low. z-score, hits read low. 0.47% of 220,000 active. AID 1381;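 active = plate z-score of nuclear minus cytoplasmic receptor signal below a set negative limit, without overly bright fluorescence or cell loss, cut at about -3.5 in these data, passing the limit was not always enough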;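 note: z-score of nuclear minus cytoplasmic ring GR-EGFP intensity difference per well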
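Buffer or medium: tet-free medium with charcoal-stripped serum / Also added: dexamethasone agonist, 1.0 µM final, for 30 min / Timing: induction 48 h, compound 1 h, agonist 30 min / Measured by: high-content fluorescence imaging after fixation / Read-out: nuclear-to-cytoplasmic GR-EGFP distribution per well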
CHOP UPR activ: apoptotic UPR (CHOP) activation; CHO-CHOP luciferase reporter, luminescence; percent of tunicamycin response over DMSO baseline; activation, % at 10 µM; 0.34% of 330,000 active;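 active = at 10 µM dose, activation of 40% or more, normalized to positive control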
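Dosing – one dose, 10 µM in 0.5% DMSO · System – CHO-CHOP cells, stable luciferase reporter of PERK-eIF2a-CHOP signalling · Input – 500 cells/well · Control set – tunicamycin 10 µg/mL final as positive, DMSO-only wells as negative · Timing – 6 h compound treatment, 37 °C · Measure – % activation vs tunicamycin · Technique – luminescence read with Steady-Glo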
UPR XBP1 act: adaptive UPR (XBP1) activation. activation, % at 20 µM. 0.33% of 330,000 active. CHO-XBP1 luciferase reporter, IRE1-XBP1 UPR activation, luminescence; percent of tunicamycin response, DMSO as zero. AID 463104;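 active = versus positive control, 20 µM dose yields 30% or more activation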
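incubation = overnight seeding at 37 °C, 6 h compound treatment at 37 °C | assay system = CHO-XBP1 cells stably carrying IRE1-XBP1-driven luciferase reporter | input = 1000 cells per well | detection = luciferase luminescence | dosing = single point, 20 µM final compound, 1% DMSO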
Large screens that a line does not name were inactive. Only a selection was taken, and hits are over-represented in it overall.

COc1cccc(OC)c1C(=O)OCC(=O)N(c1ccccc1)C1CCCCC1	none (no result: L major viab, T cruzi repl, CHOP inh, Dynein transport)
O=C(NCC(c1cccnc1)N1CCN(c2ccccc2F)CC1)c1cccc(Cl)c1 (configuration not stated)	L major viab 94.4
CCOC(=O)Cc1csc(NC(=O)CSc2nnc(-c3ccc(OC)cc3)n2C)n1	T cruzi repl 70
CCCC1(c2ccccc2)NC(=O)N(CC(=O)Nc2sc(-c3ccccc3)cc2C(=O)OCC)C1=O (configuration not stated)	CHOP inh 85
CNC(=O)[C@H]1O[C@@H](n2cnc3c(N)ncnc32)C(O)[C@H]1O (some centres not stated)	none (no result: L major viab, T cruzi repl, Dynein transport, CHOP UPR activ, UPR XBP1 act)
Cc1ccc(C)c(S(=O)(=O)c2c[nH]c(=S)[nH]c2=O)c1	none (no result: L major viab, CHOP inh, Dynein transport)
CCC(NS(=O)(=O)c1ccc2c(c1)NC(=O)C(C)C(=O)N2)c1cccs1 (configuration not stated)	none (no result: L major viab, CHOP inh, Dynein transport)
CCOc1ccc(C2C([N+](=O)[O-])=C(C)N(C)C(=O)N2C)cc1OC (configuration not stated)	L major viab 56
O=C(NC(=S)Nc1ccc(Cc2ccncc2)cc1)c1ccccc1Cl	none
CCOC(=O)c1ccc(-n2c(C)nc3c(cnn3-c3ccc(Cl)cc3)c2=O)cc1	CHOP inh 76
Cc1ccccc1OCC(=O)N/N=C/c1ccc([N+](=O)[O-])o1	L major viab 98, T cruzi repl 61
O=C(NNC(=O)C1CC(c2cccs2)=NO1)Nc1ccccc1 (configuration not stated)	none (no result: L major viab, CHOP inh, Dynein transport)
O=[N+]([O-])c1cc(CN2CCN(c3cccc(C(F)(F)F)c3)CC2)c2cccnc2c1O	L major viab 99.0, T cruzi repl 75.6, CHOP inh 87.2
Cc1[nH][nH]c(=O)c1C(c1ccc(F)cc1)c1c(C)[nH][nH]c1=O	none (no result: L major viab, CHOP inh, Dynein transport)
Cn1c(SCc2ccc(Cl)cc2)nc(C(F)(F)F)cc1=O	CHOP inh 73
COc1ccc(N2CCN(C3CCCN(C(=O)C4=C(C)OCCO4)C3)CC2)cc1 (configuration not stated)	none (no result: L major viab, CHOP inh, Dynein transport)
O=C1C=C(NCc2ccccc2)c2ccccc2C1=O	L major viab 97 (no result: CHOP UPR activ, UPR XBP1 act)
O=C1CCCN1CCCNc1ncnc2c1[nH]c1ccc(Cl)cc12	none
O=C(NCC(c1cccnc1)N1CCN(c2ccc(F)cc2)CC1)c1ccco1 (configuration not stated)	L major viab 72, T cruzi repl 60
Cc1ccccc1C(=O)NC(=S)Nc1ccc(Cc2ccncc2)cc1	L major viab 53.1
CCN(CC)c1ccc2c(Cl)cc(=O)oc2c1	CHOP inh 93.8
COc1cc(/C=C2/CC/C(=C/c3ccc(O)c(OC)c3)C2=O)ccc1O	none (no result: L major viab)
CSCCC1NC(=O)N(CC(=O)Nc2ccc3c(c2)OCCO3)C1=O (configuration not stated)	none (no result: L major viab, T cruzi repl, CHOP inh, Dynein transport)
Cc1n[nH]c(C)c1S(=O)(=O)N1CCCC(C(=O)N2CCN(c3ccc(Cl)cc3)CC2)C1 (configuration not stated)	L major viab 52 (no result: T cruzi repl)
NS(=O)(=O)c1ccc(CNC(=O)c2sccc2-c2ccccc2)cc1	none (no result: L major viab, CHOP inh, Dynein transport)
O=C(O)c1ccc(N/N=C/c2ccc(-c3ccccc3Cl)o2)cc1	none (no result: L major viab)
CCc1c(-c2ccccc2)nc2sc3c(c2c1N)CCCC3	T cruzi repl 55.4 (no result: L major viab)
O=C(CN1CCN(Cc2ccccc2)CC1)N=Nc1c(O)[nH]c2ccccc12	L major viab 96
COc1ccc(S(=O)(=O)N2CCCCC2)cc1NC(=O)CSc1nccn1C	L major viab 98.8
Cc1cccc(NC(=O)CSCC(=O)Nc2cc(Cl)ccc2N2CCN(C)CC2)c1	T cruzi repl 58.8 (no result: L major viab, CHOP inh, Dynein transport)
O=C(Cc1ccccc1[N+](=O)[O-])OCC(=O)N1CCN(c2ccccc2)CC1	none (no result: L major viab, CHOP inh, Dynein transport)
Cc1cc(C)c(C)c(S(=O)(=O)NC2CCN(Cc3ccccc3)CC2)c1C	L major viab 59, CHOP inh 79
CCC(CC)C(=O)c1c[nH]c(C(=O)N2CCN(c3ccccc3)CC2)c1	none
Cn1c(=O)oc2cc(S(=O)(=O)Nc3ccc4c(c3)OCO4)ccc21	L major viab 66
CCOC(=O)C1(Cc2cccc(OC)c2)CCN(C2CCOCC2)CC1	L major viab 81
NC(=O)C1CCN(CC(=O)Nc2ccccc2Sc2ccc(Cl)cc2)CC1	L major viab 93.0
Cc1cc(C)c2c(N)c(C(=O)c3ccc(Cl)c(Cl)c3)sc2n1	L major viab 100, T cruzi repl 101
O=C(COc1ccccc1F)Nc1ccc2c(c1)CCC2	none (no result: L major viab, T cruzi repl, CHOP inh, Dynein transport)
CCOc1ccc(OCC)c(S(=O)(=O)NCCOC23CC4CC(CC(C4)C2)C3)c1	L major viab 78
COc1ccc(-n2cc(-c3ccccc3)c3c(NCCCN4CCOCC4)ncnc32)cc1	none
COc1cccc(Nc2nc(NCCO)c3ccccc3n2)c1	L major viab 101
COc1ccc(NC(C)C(=O)N/N=C/c2ccc([N+](=O)[O-])s2)cc1 (configuration not stated)	L major viab 100, T cruzi repl 65
O=C(O)C[C@H](O)C[C@H](O)/C=C/c1c(C2CC2)nc2ccccc2c1-c1ccc(F)cc1	none (no result: L major viab, CHOP inh, Dynein transport, CHOP UPR activ, UPR XBP1 act)
COc1cc(NCCCCCCCN)c2ncccc2c1	L major viab 100.3
Cc1cccc(NC(=S)NC2CC3CCCC(C2)N3Cc2cccs2)c1 (configuration not stated)	L major viab 89
CCN(CC)c1ccc2c(c1)OC(N)=C(C#N)C2c1cccnc1 (configuration not stated)	L major viab 81 (no result: CHOP inh)
CCC(C)(C)C1CCc2[nH]nc(C(=O)NCc3ccccn3)c2C1 (configuration not stated)	none (no result: L major viab, T cruzi repl, CHOP inh, Dynein transport)
Oc1ccc2cc(Br)ccc2c1CN1CCCC1	none
Cc1ccc(C)c(NC(=O)CSc2nnc(C3CCCCC3)o2)c1	none (no result: L major viab, CHOP inh, Dynein transport)
O=C(O)c1ccc(-n2nncc2-c2ccccc2)cc1	none (no result: L major viab, CHOP inh, Dynein transport)
CCN(CC)C(=O)CSc1nc(N)c(C#N)c(-c2cccs2)c1C#N	none
O=C(c1ccco1)N(Cc1ccc([N+](=O)[O-])cc1)c1ccc(Br)cc1	CHOP inh 70
Cc1ccc(CN(Cc2ccco2)C(=S)NCC(=O)NCc2cccnc2)cc1	none
CCOc1cc(CN2CCCC(N3CCN(c4ccc(F)cc4)CC3)C2)ccc1OC (configuration not stated)	none (no result: L major viab, CHOP inh, Dynein transport)
O=C(CN1CCCc2ccccc21)N/N=C/c1ccccc1	none
COc1ccccc1OCCCCN1CCC(C)CC1	none (no result: L major viab, CHOP inh, Dynein transport)
CC1(C)CC(=O)C(C=NCC2CCNCC2)=C(O)C1	CHOP inh 72.3

Screens deposited in PubChem BioAssay by several laboratories.
